This series in a line: Toxicity liver stage against HepG2, at 10uM. Particulars: human, HepG2-A16-CD81EGFP cells; read-out: INHIBITION
Also noted: test concentration 10 uM, cell line HepG2-A16-CD81EGFP. The format is cell-based. In outline: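 Uninfected HepG2-A16-CD81EGFP cells, 3 × 10^3 per well, 1536-well, plated on prespotted compound at 10 μM final, parasite-free screening media added to match infected plates; puromycin 10 μM positive, DMSO 0.5% negative; run in parallel with 48 h PbLuc assay at 37 °C, 5% CO2; viability by CellTiter-Glo luminescence, normalized to controls.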
On to `O=c1c2ccccc2nc2n1C(CSc1ccc(Cl)cc1)CN2` (stereo not given), for which the cytotoxicity at 10 µM is 9.38%. With `COc1ccc2c(c1)nc1n2[C@@H](CNC(=O)c2cccnc2)COC1` the figure was -3.74%. Turning to `CCN1CCC(=O)N(C)Cc2cc(F)ccc21`, the cytotoxicity at 10 µM was determined as 9.78%. With `NCCC(Cc1ccccc1)c1ccco1` (stereo not given) the figure was 0.45%. `COC(=O)N1CCc2ccccc2C1C(=O)NCc1ccncc1` (stereo not given): the cytotoxicity at 10 µM was -4.83%. The same measure for `CCC(=O)N1CCC(c2nc(N3CCOCC3)ncc2S(C)(=O)=O)CC1`: 3.65%. In the case of `Cc1cccc(Nc2ccc(C3CCN(Cc4ncc[nH]4)CC3)nc2)n1`, the cytotoxicity at 10 µM was -2.83%. In the case of `Nc1cccc(C2CN(C(=O)CN3CCOCC3)CCO2)n1` (stereo not given), the cytotoxicity at 10 µM is -8.83%. As for `Cc1noc(C)c1CN(C)C(=O)C1CCCCN1S(C)(=O)=O` (stereo not given), the cytotoxicity at 10 µM came out at 5.04%. Take `CCOC(=O)NC1CCCN(c2cncc(Br)c2)C1` (stereo not given): the cytotoxicity at 10 µM is -46.4%.

Consider `Cc1cc(Cn2cc(C#N)c(=O)c3ccccc32)no1`, for which the cytotoxicity at 10 µM came to 5.76%. The same measure for `CC(=O)NCCCSC1CCN(c2ccccc2Cl)C1=O` (stereo not given): -9.04%; for `CC(C)Cc1nnc(NC(=O)NC(CCO)c2cccs2)s1` (stereo not given): 0.191%. On to `Cc1cc(Br)ccc1C(=O)N(C)CCNS(C)(=O)=O`, for which the cytotoxicity at 10 µM was -54.1%.

With `COc1ccc(S(=O)(=O)NC(=O)c2ccccc2F)cc1OC`, the cytotoxicity at 10 µM was -2.72%. With `CC/C(C)=C/CCN1CCN(C)C2(CCNC(=O)CC2)C1` (stereo not given) the figure was -48.2%; with `O=C(NCc1cc2n(n1)CCCN(Cc1ccc(Cl)s1)C2)C1CCC1`, 5.46%; with `C[C@@H]1CN(C(=O)c2c[nH]c(=O)c(Cl)c2)CC[C@@]1(O)C1CCOCC1`, 1.09%. As for `CCc1ncc(C(=O)NCC2CCN(Cc3ccncc3)CC2)cn1`, the cytotoxicity at 10 µM stood at 8.12%. Consider `Cc1nn2c(N3CCS(=O)(=O)CC3)cc(-c3ccccc3)nc2c1C`, for which the cytotoxicity at 10 µM is -6.43%.

Regarding `O=C(NCCc1cccnc1)c1ccc2nccn2c1`, the cytotoxicity at 10 µM is -38.6%. With `Cc1cnccc1N1CCCN(C(=O)CCCc2cn[nH]c2)CC1` the figure was -30.3%; with `CC(C)c1nccn1C1CCCN(C(=O)c2ccc3nncn3c2)C1` (stereo not given), -5.53%; with `COC(=O)c1cccn1C1CCN(C(=O)c2c(C)noc2C)CC1`, -11.4%. For the compound `COC(CNC(=O)NCc1c(C)cc(C)[nH]c1=O)c1ccccc1` (stereo not given), the cytotoxicity at 10 µM is -6.12%. `CCOc1ccnc(N2CCN(C(=O)c3ccc(C#N)cc3)CC2)n1`: the cytotoxicity at 10 µM is -10.6%. Consider `CSc1nccn1-c1ccc(C(=O)NCC2CC2)cc1`, for which the cytotoxicity at 10 µM is -3.67%.

Regarding `CC(C)CCc1nc(CN2CCOC(Cn3cncn3)C2)cs1` (stereo not given), the cytotoxicity at 10 µM is -6.06%.

Consider `CNS(=O)(=O)c1ccc(C(=O)N2CCCC2c2ccncc2)o1` (stereo not given), for which the cytotoxicity at 10 µM is -6.23%.

`C=C(Cl)CN(C)C1CCN(CCc2ccccn2)CC1`: the cytotoxicity at 10 µM was -2.93%.

Regarding `Cc1ccc(-c2cc(CNC(=O)N3CCCN(C)CC3)on2)cc1`, the cytotoxicity at 10 µM was -5.19%.

`CC1CN(CC(=O)NCc2cccs2)CCN1c1nccs1` (stereo not given): the cytotoxicity at 10 µM is -12.8%. With `Cc1cccc(C2(C(=O)NC(C)Cn3ccnc3)CC2)c1` (stereo not given), the cytotoxicity at 10 µM worked out at 0.742%. Turning to `COc1c(C2CCCN2C(=O)c2c(C)noc2C(C)C)c(C)nn1C` (stereo not given), the cytotoxicity at 10 µM was determined as 8.88%. With `Cc1cnn(CC(=O)N2CCCN(c3nc(C)cs3)CC2)c1`, the cytotoxicity at 10 µM is -4.71%.

In the case of `COc1c(CNCc2ccc(OCC(N)=O)cc2)c(C)nn1C`, the cytotoxicity at 10 µM was -3.81%.

As to `CCn1cnnc1CNC(=O)N(C)Cc1cccc(OC(F)F)c1`, the cytotoxicity at 10 µM is -3.73%. The same measure for `COc1ccc(CNC(=O)NCCc2csc(C)n2)cn1`: -7.05%. The same measure for `Cc1ccc(CC(=O)NCCCNS(C)(=O)=O)cc1`: 3.1%; for `CCCSCC(=O)N1C[C@H]2CC[C@@H](C1)N(Cc1ccccn1)C2=O`: 3.32%.

Values taken from ChEMBL document CHEMBL4513216, “Probing the Open Global Health Chemical Diversity Library for Multistage-Active Starting Points for Next-Generation Antimalarials” (ACS Infect Dis, 2020).
